# Test results taken from ChEMBL document CHEMBL5653617, “Inhibition of BRD4 attenuates tumor cell self-renewal and suppresses stem cell signaling in MYC driven medulloblastoma” (Oncotarget, 2014).
# Active and inactive are the calls of the source.
# Legend:
# D458 Med = assay: Antiproliferative activity in human D458 Med cells assessed as inhibition of cell growth at 300 nM by flow cytometry analysis; assay type: functional, cell-based
# Method in brief: (§1)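 ViaCount flow cytometric cell count. Cells seeded in medium, DMSO or drug added 24 h later, cultured a further 48 h. Cells then pelleted, washed, stained with Viacount reagent and counted on a Guava cytometer. Vehicle control DMSO.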
# [1] = biological target: Bromodomain-containing protein 4 (Homo sapiens) (UniProt O60885); conditions: D283 Med, dose 300.0 nM
# D425 Med = assay: Inhibition of colony formation in human D425 Med cells at 100 to 300 nM incubated for 8 to 11 days by NBT staining based methyl cellulose colony growth assay; assay type: functional, cell-based; conditions: dose 100-300 nM, time 8-11 day
# Method in brief: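 500 cells/well suspended in DMEM with methyl cellulose (1.3% final) containing 150 or 300 nM drug or DMSO, plated in triplicate. Colonies formed over 8–11 days, then stained with NBT (1 mg/ml) for 24 h at 37 °C. Colonies of ≥50 cells counted.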
# Daoy [2] = assay: Induction of senescence in human Daoy cells assessed as increase in p27 protein expression at 300 nM by immunoblot analysis; assay type: functional, cell-based
# Method in brief: (§2)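 Protein lysates prepared in RIPA buffer with protease inhibitors. Standard western blot with HRP-conjugated secondary antibodies and chemiluminescent detection.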
# [3] = biological target: Bromodomain-containing protein 4 (Homo sapiens) (UniProt O60885); conditions: Daoy, dose 300.0 nM
# Daoy [4] = assay: Downregulation of CRIP1 gene expression in human Daoy cells at 300 nM by GSEA method; assay type: functional, cell-based
# Method in brief: (§3)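 Daoy cells treated with DMSO or 300 nM drug. RNA extracted and hybridized to Affymetrix HG-ST2.0 arrays. Analysis in R/Bioconductor with gene set enrichment analysis. Regulated transcripts defined as p < 0.05, FDR < 0.05, fold change < 0.67 (down) or > 1.5 (up).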
# [5] = biological target: Bromodomain-containing protein 4 (Homo sapiens) (UniProt O60885); conditions: D283 Med, dose 300.0 nM; remark: listed apart in the source
# Daoy [6] = assay: Antiproliferative activity in human Daoy cells assessed as inhibition of cell growth at 300 nM by flow cytometry analysis; assay type: functional, cell-based; method in brief: as §1
# Medulloblastoma cell = assay: Antitumor activity against patient-derived Medulloblastoma cells assessed as BrdU incorporation at 300 nM preincubated with compound for 7 days followed by BrdU addition and measured after 2 days by flow cytometry analysis (reference value: 33.3); assay type: functional, Homo sapiens; conditions: time 9 day
# Daoy [7] = assay: Downregulation of MYBL2 gene expression in human Daoy cells at 300 nM by GSEA method; assay type: functional, cell-based; method in brief: as §3
# Daoy [8] = assay: Downregulation of CENPF gene expression in human Daoy cells at 300 nM by GSEA method; assay type: functional, cell-based; method in brief: as §3
# Daoy [9] = assay: Downregulation of IFRD1 gene expression in human Daoy cells at 300 nM by GSEA method; assay type: functional, cell-based; method in brief: as §3
# [10] = biological target: Bromodomain-containing protein 4 (Homo sapiens) (UniProt O60885); conditions: D458 Med, dose 300.0 nM
# Daoy [11] = assay: Induction of senescence in human Daoy cells assessed as decrease in phosphorylated RB protein expression at 300 nM by immunoblot analysis; assay type: functional, cell-based; method in brief: as §2
# [12] = biological target: Bromodomain-containing protein 4 (Homo sapiens) (UniProt O60885); conditions: D283 Med, dose 300.0 nM; remark: listed apart in the source
# [13] = biological target: Bromodomain-containing protein 4 (Homo sapiens) (UniProt O60885); conditions: Daoy, dose 300.0 nM; remark: listed apart in the source
# [14] = biological target: Bromodomain-containing protein 4 (Homo sapiens) (UniProt O60885); conditions: UW228, dose 300.0 nM
# Daoy [15] = assay: Downregulation of BARD1 gene expression in human Daoy cells at 300 nM by GSEA method; assay type: functional, cell-based; method in brief: as §3
# [16] = biological target: Bromodomain-containing protein 4 (Homo sapiens) (UniProt O60885); conditions: D283 Med, dose 300.0 nM; remark: listed apart in the source
# [17] = biological target: Bromodomain-containing protein 4 (Homo sapiens) (UniProt O60885); conditions: Daoy, dose 100-300 nM, time 48.0 hrs
smiles,measurement,setting,value
Cc1sc2c(c1C)C(c1ccc(Cl)cc1)=N[C@@H](CC(=O)OC(C)(C)C)c1nnc(C)n1-2,Activity,D458 Med,Active
same,inhibition,[1],Active
same,inhibition,D425 Med,Active
same,Activity,Daoy [2],Active
same,inhibition,[3],Active
same,Activity,Daoy [4],Active
same,inhibition,[5],Active
same,Activity,Daoy [6],Active
same,Activity,Medulloblastoma cell,13.5
same,Activity,Daoy [7],Active
same,Activity,Daoy [8],Active
same,Activity,Daoy [9],Active
same,inhibition,[10],Active
same,Activity,Daoy [11],Active
same,inhibition,[12],Active
same,inhibition,[13],Active
same,inhibition,[14],Active
same,Activity,Daoy [15],Active
same,inhibition,[16],Active
same,inhibition,[17],Dose-Dependent Effect
